Data: ChEMBL document CHEMBL4706672 (J Med Chem, 2021)
pIC50: −log10 of the molar value. The source made the active and inactive calls. No cut-off for these calls is given here.

How the values were obtained:
[1] = tested on: HEK293; test: Antiproliferative activity against human HEK293 cells assessed as reduction in cell viability incubated for 24 hrs by MTT assay; type: functional, cell-based; conditions: HEK293, 24 h
Outline: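 HEK-293 cells were treated with compound for 24 h, in parallel with the luciferase reporter assay. Viability was read by MTT absorbance at 570 nm, and IC50 was taken from three independent experiments.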

[2] = target: Signal transducer and activator of transcription 3 (Homo sapiens) (UniProt P40763); test: Inhibition of STAT3 phosphorylation in human BxPC-3 cells at 1 uM after 16 hrs by western blot analysis; type: cell-based
Outline: (§1)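 Cells were seeded in 6-well plates (BxPC-3 500 × 10^3, MIA PaCa-2 200 × 10^3 cells/well) and exposed to compound for 16 h. Lysis was at 4 °C by sonication in Tris/NaCl/Triton/SDS buffer, pH 7.4, with protease and phosphatase inhibitors. Lysates were run on SDS-PAGE, transferred to PVDF and probed for STAT3, pSTAT3 and NQO1 with GAPDH as loading control. Immunoblots were imaged on an Odyssey system.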

[3] = target: Signal transducer and activator of transcription 3 (Homo sapiens) (UniProt P40763); test: Inhibition of STAT3 phosphorylation in human MIA PaCa-2 cells at 0.5 to 1 uM after 16 hrs by western blot analysis; type: cell-based; conditions: dose 0.5-1 µM; outline: as §1
[4] = tested on: MIA PaCa-2; test: Effect on NQO1 expression in human MIA PaCa-2 cells at […] to 1 uM incubated for 16 hrs by western blot analysis; type: functional, cell-based; conditions: dose 0.5-1 µM; outline: as §1
[5] = target: T1, Protein cereblon/E3 ubiquitin-protein ligase ZFP91 (Homo sapiens, UniProt Q96SW2+Q96JP5); test: Protac activity at CRBN/ZFP91 in human BxPC-3 cells assessed as induction of ZF91 degradation incubated for 16 hrs by western blot analysis; type: cell-based
Outline: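 BxPC-3 cells treated for 4, 16 or 24 h across a concentration series. ZFP91 immunoblotted against GAPDH; bands quantified by densitometry, DC50 calculated from dose-response curves of the densitometry.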

[6] = target: T1, Protein cereblon/E3 ubiquitin-protein ligase ZFP91; test: Protac activity at CRBN/ZFP91 in human MIA PaCa-2 cells assessed as ZF91 protein degradation at 0.1 to 0.5 uM incubated for 16 hrs in presence of proteasome inhibitor carfilzomib by western blot analysis; type: cell-based; conditions: dose 0.1-0.5 µM
Target sequence in this assay (Q96JP5 2-570 partner limits assumed): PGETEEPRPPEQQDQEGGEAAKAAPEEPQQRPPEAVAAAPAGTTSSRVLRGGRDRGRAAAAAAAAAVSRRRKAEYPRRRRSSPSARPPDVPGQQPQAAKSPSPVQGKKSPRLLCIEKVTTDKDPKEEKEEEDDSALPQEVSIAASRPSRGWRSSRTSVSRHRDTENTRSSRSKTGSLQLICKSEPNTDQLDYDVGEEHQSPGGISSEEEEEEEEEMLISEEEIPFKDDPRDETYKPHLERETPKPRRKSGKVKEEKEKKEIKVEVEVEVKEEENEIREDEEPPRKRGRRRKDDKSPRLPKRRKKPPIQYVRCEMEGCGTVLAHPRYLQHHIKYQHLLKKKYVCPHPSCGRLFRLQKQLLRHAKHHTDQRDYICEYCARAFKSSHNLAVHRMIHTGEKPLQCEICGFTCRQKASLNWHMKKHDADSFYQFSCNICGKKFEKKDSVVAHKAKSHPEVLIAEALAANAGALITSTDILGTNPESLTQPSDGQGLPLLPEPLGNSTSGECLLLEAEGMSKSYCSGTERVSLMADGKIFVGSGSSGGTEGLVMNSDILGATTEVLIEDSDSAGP
Target sequence in this assay (Q96SW2 whole entry): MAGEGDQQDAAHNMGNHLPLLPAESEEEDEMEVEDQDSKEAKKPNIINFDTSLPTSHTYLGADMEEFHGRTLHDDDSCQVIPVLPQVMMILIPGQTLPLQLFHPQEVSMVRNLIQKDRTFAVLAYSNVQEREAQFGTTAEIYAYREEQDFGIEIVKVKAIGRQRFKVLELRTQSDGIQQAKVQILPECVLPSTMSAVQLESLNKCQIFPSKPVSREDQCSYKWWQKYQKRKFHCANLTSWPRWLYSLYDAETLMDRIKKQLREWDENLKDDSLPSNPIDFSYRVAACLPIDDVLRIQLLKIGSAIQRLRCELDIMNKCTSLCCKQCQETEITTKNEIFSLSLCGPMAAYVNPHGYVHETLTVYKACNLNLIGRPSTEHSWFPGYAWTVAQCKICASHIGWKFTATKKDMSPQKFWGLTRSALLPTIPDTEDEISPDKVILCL

[7] = target: Protein cereblon/Serine/threonine-protein kinase PLK1 (Homo sapiens) (UniProt P53350+Q96SW2); test: Protac activity at CRBN/PLK1 in human BxPC-3 cells assessed as PKL1 degradation incubated for 16 hrs by proteomic analysis; type: cell-based
Outline: (§2)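 TMT 10plex proteomics. […] Samples (75 μg) were reduced with DTT, alkylated with 2-chloroacetamide, acetone-precipitated, trypsin-digested overnight at 37 °C and TMT-labeled for LC-MS/MS relative quantitation.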

[8] = target: Protein cereblon/Dynein light chain Tctex-type 1 (Homo sapiens) (UniProt Q96SW2+P63172); test: Protac activity at CRBN/DYNLT1 in human BxPC-3 cells assessed as DYNLT1 degradation incubated for 16 hrs by proteomic analysis; type: cell-based; outline: as §2
[9] = target: Protein cereblon/Kunitz-type protease inhibitor 1 (Homo sapiens) (UniProt Q96SW2+O43278); test: Protac activity at CRBN/SPINT1 in human BxPC-3 cells assessed as SPINT1 degradation incubated for 16 hrs by proteomic analysis; type: cell-based; outline: as §2
[10] = target: Protein cereblon/Endothelial differentiation-related factor 1 (Homo sapiens) (UniProt Q96SW2+O60869); test: Protac activity at CRBN/EDF1 in human BxPC-3 cells assessed as EDF1 degradation incubated for 16 hrs by proteomic analysis; type: cell-based; outline: as §2
[11] = target: Protein cereblon/Cystatin-C (Homo sapiens) (UniProt P01034+Q96SW2); test: Protac activity at CRBN/CST3 in human BxPC-3 cells assessed as CST3 degradation incubated for 16 hrs by proteomic analysis; type: cell-based; outline: as §2
[12] = target: Protein cereblon/Protein FAM3C (Homo sapiens) (UniProt Q96SW2+Q92520); test: Protac activity at CRBN/FAM3C in human BxPC-3 cells assessed as FAM3C degradation incubated for 16 hrs by proteomic analysis; type: cell-based; outline: as §2
[13] = target: Protein cereblon/Epithelial discoidin domain-containing receptor 1 (Homo sapiens) (UniProt Q08345+Q96SW2); test: Protac activity at CRBN/DDR1 in human BxPC-3 cells assessed as DDR1 degradation incubated for 16 hrs by proteomic analysis; type: cell-based; outline: as §2
[14] = target: Protein cereblon/Desmoplakin (Homo sapiens) (UniProt Q96SW2+P15924); test: Protac activity at CRBN/DSP in human BxPC-3 cells assessed as DSP degradation incubated for 16 hrs by proteomic analysis; type: cell-based; outline: as §2
[15] = target: Protein cereblon/Adhesion G-protein coupled receptor G1 (Homo sapiens) (UniProt Q96SW2+Q9Y653); test: Protac activity at CRBN/ADGRG1 in human BxPC-3 cells assessed as ADGRG1 degradation incubated for 16 hrs by proteomic analysis; type: cell-based; outline: as §2
[16] = target: Protein cereblon/Agrin (Homo sapiens) (UniProt Q96SW2+O00468); test: Protac activity at CRBN/Agrin in human BxPC-3 cells assessed as Agrin degradation incubated for 16 hrs by proteomic analysis; type: cell-based; outline: as §2
[17] = target: Protein cereblon/Protein PRRC2B (Homo sapiens) (UniProt Q96SW2+Q5JSZ5); test: Protac activity at CRBN/PRRC2B in human BxPC-3 cells assessed as PRRC2B degradation incubated for 16 hrs by proteomic analysis; type: cell-based; outline: as §2
[18] = target: Protein cereblon/Methylated-DNA--protein-cysteine methyltransferase (Homo sapiens) (UniProt P16455+Q96SW2); test: Protac activity at CRBN/MGMT in human BxPC-3 cells assessed as MGMT degradation incubated for 16 hrs by proteomic analysis; type: cell-based; outline: as §2
[19] = target: T1, Protein cereblon/E3 ubiquitin-protein ligase ZFP91; test: Protac activity at CRBN/ZFP91 in human BxPC-3 cells assessed as ZFP91 degradation incubated for 16 hrs by proteomic analysis; type: cell-based
Outline: (§3)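 BxPC-3 cells exposed 16 h in triplicate (control, PROTAC) or duplicate (other arms); lysed in RIPA at 4 °C, 75 μg protein per sample. Reduced with DTT (1 h, 55 °C), alkylated with 2-chloroacetamide, acetone-precipitated, trypsin-digested overnight at 37 °C, TMT 10plex labelled, relative quantitation by LC-tandem MS.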
Target sequence in this assay (Q96JP5 2-570 partner limits assumed): as the sequence (Q96JP5 2-570 partner limits assumed) above
Target sequence in this assay (Q96SW2 whole entry): as the sequence (Q96SW2 whole entry) above

[20] = target: Protein cereblon/DNA polymerase delta subunit 4 (Homo sapiens) (UniProt Q9HCU8+Q96SW2); test: Protac activity at CRBN/POLD4 in human BxPC-3 cells assessed as POLD4 degradation incubated for 16 hrs by proteomic analysis; type: cell-based; outline: as §2
[21] = target: Protein cereblon/Ubiquitin carboxyl-terminal hydrolase 8 (Homo sapiens) (UniProt P40818+Q96SW2); test: Protac activity at CRBN/USP8 in human BxPC-3 cells assessed as USP8 degradation incubated for 16 hrs by proteomic analysis; type: cell-based; outline: as §3
[22] = Upregulation of Arx protein levels in human BxPC-3 cells incubated for 16 hrs by proteomic analysis; type: functional; outline: as §3
[23] = Upregulation of SYNC protein levels in human BxPC-3 cells incubated for 16 hrs by proteomic analysis; type: functional; outline: as §3
[24] = Upregulation of ECM1 protein levels in human BxPC-3 cells incubated for 16 hrs by proteomic analysis; type: functional; outline: as §3
[25] = Upregulation of RhoB protein levels in human BxPC-3 cells incubated for 16 hrs by proteomic analysis; type: functional; outline: as §3
[26] = Upregulation of ABCB6 protein levels in human BxPC-3 cells incubated for 16 hrs by proteomic analysis; type: functional; outline: as §3
[27] = Upregulation of EPHB3 protein levels in human BxPC-3 cells incubated for 16 hrs by proteomic analysis; type: functional; outline: as §3

Chain of Signal transducer and activator of transcription 3 (Homo sapiens) (P40763 whole entry): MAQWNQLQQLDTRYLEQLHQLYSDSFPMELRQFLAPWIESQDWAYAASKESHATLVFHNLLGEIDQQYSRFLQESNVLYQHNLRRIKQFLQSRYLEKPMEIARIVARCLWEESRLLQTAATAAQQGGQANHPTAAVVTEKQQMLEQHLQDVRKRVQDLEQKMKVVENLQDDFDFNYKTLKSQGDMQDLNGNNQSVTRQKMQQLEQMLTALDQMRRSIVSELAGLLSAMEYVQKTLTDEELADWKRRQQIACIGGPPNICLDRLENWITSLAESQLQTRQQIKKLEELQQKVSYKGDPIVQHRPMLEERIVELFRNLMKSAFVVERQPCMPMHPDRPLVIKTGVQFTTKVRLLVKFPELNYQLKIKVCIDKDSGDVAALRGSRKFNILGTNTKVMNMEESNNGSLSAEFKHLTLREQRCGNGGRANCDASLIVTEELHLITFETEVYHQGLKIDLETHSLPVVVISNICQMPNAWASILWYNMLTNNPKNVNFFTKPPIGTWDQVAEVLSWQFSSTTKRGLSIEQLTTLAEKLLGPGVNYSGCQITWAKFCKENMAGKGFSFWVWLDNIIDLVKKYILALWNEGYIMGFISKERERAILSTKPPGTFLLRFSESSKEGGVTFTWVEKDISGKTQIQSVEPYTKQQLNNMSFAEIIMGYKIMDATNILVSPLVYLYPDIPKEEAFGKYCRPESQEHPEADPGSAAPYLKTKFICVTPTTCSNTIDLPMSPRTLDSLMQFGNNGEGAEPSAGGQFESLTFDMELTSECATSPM
Chain of Protein cereblon/Desmoplakin (Homo sapiens) (P15924 whole entry, looked up): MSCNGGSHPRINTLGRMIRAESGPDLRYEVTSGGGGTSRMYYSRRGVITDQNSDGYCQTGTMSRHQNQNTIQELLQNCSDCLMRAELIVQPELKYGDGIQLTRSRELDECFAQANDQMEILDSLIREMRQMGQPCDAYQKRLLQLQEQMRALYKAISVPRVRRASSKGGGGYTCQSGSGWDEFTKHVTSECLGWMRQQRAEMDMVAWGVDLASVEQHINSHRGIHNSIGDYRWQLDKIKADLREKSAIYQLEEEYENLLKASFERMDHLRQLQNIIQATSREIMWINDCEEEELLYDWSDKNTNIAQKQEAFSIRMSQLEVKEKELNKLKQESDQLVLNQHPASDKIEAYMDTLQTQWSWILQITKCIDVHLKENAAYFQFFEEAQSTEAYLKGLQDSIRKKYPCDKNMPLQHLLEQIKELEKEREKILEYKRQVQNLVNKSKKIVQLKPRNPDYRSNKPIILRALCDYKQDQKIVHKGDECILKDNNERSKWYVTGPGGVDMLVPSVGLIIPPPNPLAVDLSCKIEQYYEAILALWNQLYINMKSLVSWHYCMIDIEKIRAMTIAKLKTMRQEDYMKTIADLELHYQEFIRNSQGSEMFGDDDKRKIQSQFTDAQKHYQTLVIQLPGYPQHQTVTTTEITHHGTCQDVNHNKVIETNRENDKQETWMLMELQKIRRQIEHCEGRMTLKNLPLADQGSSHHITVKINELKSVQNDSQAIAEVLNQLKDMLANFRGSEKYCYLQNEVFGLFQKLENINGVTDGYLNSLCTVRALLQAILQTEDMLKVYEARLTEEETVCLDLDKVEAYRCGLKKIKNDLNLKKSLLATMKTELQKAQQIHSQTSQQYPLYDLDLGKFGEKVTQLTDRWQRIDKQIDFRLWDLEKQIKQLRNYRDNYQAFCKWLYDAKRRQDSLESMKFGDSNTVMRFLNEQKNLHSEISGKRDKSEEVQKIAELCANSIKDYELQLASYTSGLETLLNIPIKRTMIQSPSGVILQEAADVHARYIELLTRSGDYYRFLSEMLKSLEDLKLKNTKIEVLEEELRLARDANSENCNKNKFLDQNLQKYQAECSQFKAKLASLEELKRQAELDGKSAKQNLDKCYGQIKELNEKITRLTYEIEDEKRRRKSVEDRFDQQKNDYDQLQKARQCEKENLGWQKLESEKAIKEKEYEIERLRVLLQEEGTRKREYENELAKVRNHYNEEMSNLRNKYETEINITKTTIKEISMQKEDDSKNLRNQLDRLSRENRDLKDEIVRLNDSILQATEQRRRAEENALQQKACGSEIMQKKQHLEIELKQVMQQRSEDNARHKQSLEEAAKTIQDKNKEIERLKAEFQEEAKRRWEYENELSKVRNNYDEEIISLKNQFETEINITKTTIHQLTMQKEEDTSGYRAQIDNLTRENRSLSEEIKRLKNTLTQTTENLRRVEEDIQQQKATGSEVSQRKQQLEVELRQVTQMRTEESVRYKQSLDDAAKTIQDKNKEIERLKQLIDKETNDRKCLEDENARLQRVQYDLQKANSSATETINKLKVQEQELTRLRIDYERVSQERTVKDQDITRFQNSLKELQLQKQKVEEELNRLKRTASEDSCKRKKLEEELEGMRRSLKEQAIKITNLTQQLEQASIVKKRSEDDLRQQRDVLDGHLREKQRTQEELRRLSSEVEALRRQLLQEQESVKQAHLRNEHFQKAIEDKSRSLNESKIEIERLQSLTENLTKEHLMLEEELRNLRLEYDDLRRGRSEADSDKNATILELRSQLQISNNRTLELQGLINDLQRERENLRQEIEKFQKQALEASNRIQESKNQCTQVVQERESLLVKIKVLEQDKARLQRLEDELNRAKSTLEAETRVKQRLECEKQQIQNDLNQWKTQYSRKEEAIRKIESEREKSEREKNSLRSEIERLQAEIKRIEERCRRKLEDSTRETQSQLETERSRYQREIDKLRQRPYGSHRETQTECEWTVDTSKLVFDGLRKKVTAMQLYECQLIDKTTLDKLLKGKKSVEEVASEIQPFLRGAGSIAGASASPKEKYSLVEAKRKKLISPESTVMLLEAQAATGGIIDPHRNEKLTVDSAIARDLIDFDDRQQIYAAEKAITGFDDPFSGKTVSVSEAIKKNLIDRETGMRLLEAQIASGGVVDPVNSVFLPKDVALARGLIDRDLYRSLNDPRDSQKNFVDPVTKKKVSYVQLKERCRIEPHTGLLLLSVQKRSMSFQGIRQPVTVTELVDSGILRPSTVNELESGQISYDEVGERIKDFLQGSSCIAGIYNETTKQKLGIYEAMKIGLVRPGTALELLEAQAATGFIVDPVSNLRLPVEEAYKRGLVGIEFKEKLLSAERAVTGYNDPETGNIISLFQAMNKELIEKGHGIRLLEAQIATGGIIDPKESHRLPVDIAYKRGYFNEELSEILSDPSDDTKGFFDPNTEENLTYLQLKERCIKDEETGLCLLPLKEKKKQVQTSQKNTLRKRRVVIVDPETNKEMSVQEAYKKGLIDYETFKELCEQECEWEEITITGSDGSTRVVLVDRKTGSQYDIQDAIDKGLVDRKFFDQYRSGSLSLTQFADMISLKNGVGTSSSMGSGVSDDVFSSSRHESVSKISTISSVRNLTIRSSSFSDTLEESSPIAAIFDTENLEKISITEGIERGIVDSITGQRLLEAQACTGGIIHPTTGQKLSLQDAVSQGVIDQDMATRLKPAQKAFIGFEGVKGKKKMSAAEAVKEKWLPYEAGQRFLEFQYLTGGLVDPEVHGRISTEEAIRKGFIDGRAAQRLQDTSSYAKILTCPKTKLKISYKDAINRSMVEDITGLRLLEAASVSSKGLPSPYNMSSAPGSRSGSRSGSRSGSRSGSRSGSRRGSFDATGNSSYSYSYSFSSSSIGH
Chain of Protein cereblon/Desmoplakin (Homo sapiens) (Q96SW2 whole entry, looked up): as the sequence (Q96SW2 whole entry) above
Chain of Protein cereblon/Protein FAM3C (Homo sapiens) (Q92520 whole entry, looked up, the tested form may be a part): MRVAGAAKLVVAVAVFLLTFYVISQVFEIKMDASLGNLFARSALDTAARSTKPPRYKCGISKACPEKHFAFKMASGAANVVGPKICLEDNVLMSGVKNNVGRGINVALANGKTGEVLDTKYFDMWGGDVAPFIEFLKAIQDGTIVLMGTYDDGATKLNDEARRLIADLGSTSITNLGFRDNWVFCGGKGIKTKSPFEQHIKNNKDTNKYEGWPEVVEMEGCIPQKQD
Chain of Protein cereblon/Protein FAM3C (Homo sapiens) (Q96SW2 whole entry, looked up, the tested form may be a part): as the sequence (Q96SW2 whole entry) above

inhibition [2]: Active | inhibition [3]: inactive | DC50 [5]: 0.08 µM | Activity [6]: inactive | log2FC [7]: -1.25 | log2FC [8]: -0.97 | log2FC [9]: -0.85 | log2FC [10]: -0.82 | log2FC [11]: -0.81 | log2FC [12]: -0.73 | log2FC [13]: -0.73 | log2FC [14]: -0.7 | log2FC [15]: -0.69 | log2FC [16]: -0.68 | log2FC [17]: -0.63 | log2FC [18]: -0.63 | log2FC [19]: -0.62 | log2FC [20]: -0.61 | log2FC [21]: -0.59
SMILES: O=C1CCC(N2C(=O)c3cccc(NCCCCCC4CCN(CCNC(=O)c5cc6c(o5)C(=O)c5ccccc5C6=O)CC4)c3C2=O)C(=O)N1 (configuration not stated)
pIC50 [1]: 5.06 | Activity [4]: inactive | log2FC [22]: 1.54 | log2FC [23]: 1.04 | log2FC [24]: 0.76 | log2FC [25]: 0.73 | log2FC [26]: 0.68 | log2FC [27]: 0.65
